# Experimental data as given in ChEMBL document CHEMBL4020818, “Novel Sigma Receptor Ligand-Nitric Oxide Photodonors: Molecular Hybrids for Double-Targeted Antiproliferative Effect” (J Med Chem, 2017).
# The source made the active and inactive calls.
# Key:
# [1] = target: Sigma non-opioid intracellular receptor 1 (Cavia porcellus, UniProt Q60492); assay: Displacement of [3H]-(+)-pentazocine from sigma 1 receptor in guinea pig brain membranes after 150 mins by liquid scintillation counting method; assay type: cell membranes, Membrane
# Sigma non-opioid intracellular receptor 1, sequence (Q60492 whole entry): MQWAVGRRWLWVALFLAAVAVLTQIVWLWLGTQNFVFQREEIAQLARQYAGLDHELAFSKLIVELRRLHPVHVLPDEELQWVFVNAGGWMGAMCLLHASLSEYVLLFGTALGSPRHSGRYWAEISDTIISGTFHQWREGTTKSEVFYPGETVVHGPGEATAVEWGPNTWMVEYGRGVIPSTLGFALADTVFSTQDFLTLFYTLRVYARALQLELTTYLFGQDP
# Summary of the method: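 Separated by filtration on PEI-presoaked GF/B filters, washed with ice-cold buffer, counted by liquid scintillation.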
# [2] = target: Sigma intracellular receptor 2 (Homo sapiens, UniProt Q5BJF2); assay: Displacement of [3H]-DTG from sigma 2 receptor (unknown origin) after 120 mins by liquid scintillation counting method
# Sigma intracellular receptor 2, sequence (Q5BJF2 whole entry): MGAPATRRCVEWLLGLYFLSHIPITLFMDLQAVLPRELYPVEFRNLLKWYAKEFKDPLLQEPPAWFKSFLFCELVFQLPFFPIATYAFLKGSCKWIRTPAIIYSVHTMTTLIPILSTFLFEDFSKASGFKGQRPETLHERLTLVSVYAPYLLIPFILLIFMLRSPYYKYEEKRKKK
# [3] = Selectivity ratio of Ki for sigma 1 receptor in guinea pig brain membranes to Ki for sigma 2 receptor (unknown origin); assay type: cell membranes
# [4] = Solubility of the compound in water/methanol (1:1) mixture; assay type: physicochemical; settings: buffer
# [5] = Stability of the compound in water/methanol (1:1) mixture assessed as nitric oxide release under light irradiation by amperometric detection method; assay type: physicochemical; settings: buffer
# [6] = Stability of the compound in water/methanol (1:1) mixture assessed as nitric oxide release under dark condition at 50 uM by amperometric detection method; assay type: physicochemical; settings: buffer
# [7] = Stability of the compound in water/methanol (1:1) mixture assessed as nitric oxide release under light irradiation at 50 uM by amperometric detection method; assay type: physicochemical; settings: buffer
# [8] = Dark toxicity in human MCF7 cells assessed as decrease in cell viability after 24 hrs by MTT assay; assay type: cell-based
# Summary of the method: (§1)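 Cells seeded at 10 × 10^3 per well, grown 24 h, then exposed in the dark for 24 h at 37 °C to compound (DMSO stock diluted in medium), top concentration 100 µM. MTT 0.5% added for 4 h, formazan dissolved in DMSO, read at 550 nm. Viability is expressed relative to untreated controls. EC50 comes from a variable-slope sigmoidal fit; quadruplicate wells, mean ± SEM.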
# [9] = Dark toxicity in human A2058 cells assessed as decrease in cell viability after 24 hrs by MTT assay; assay type: cell-based; summary of the method: as §1
# [10] = Dark toxicity in human NCTC-2544 cells assessed as decrease in cell viability after 24 hrs by MTT assay; assay type: cell-based; summary of the method: as §1
# MCF7 [11] = assay: Phototoxicity in human MCF7 cells assessed as decrease in cell viability at 10 to 50 uM preincubated for 24 hrs followed by light irradiation for 15 mins by MTT assay; assay type: functional, cell-based
# Summary of the method: (§2)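 Cells preincubated 24 h with graded compound concentrations, medium then replaced with phenol red-free medium. Irradiated 15 min with a 150 W Xe lamp through a 390 nm cutoff filter; untreated cells also irradiated. Viability by MTT (0.5%, 4 h, DMSO, 550 nm) as percent of untreated controls; quadruplicate wells, mean ± SD.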
# NCTC-2544 [12] = assay: Phototoxicity in human NCTC-2544 cells assessed as decrease in cell viability at 10 to 50 uM preincubated for 24 hrs followed by light irradiation for 15 mins by MTT assay; assay type: cell-based; settings: nctc-2544, 0.25 h; summary of the method: as §2
# NCTC-2544 [13] = assay: Dark toxicity in human NCTC-2544 cells assessed as decrease in cell viability at 10 to 50 uM after 24 hrs by MTT assay; assay type: cell-based; settings: nctc-2544, 24 h
# Summary of the method: (§3)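 Dark arm of the light experiments. Cells were seeded at 10 × 10^3 per well, precultured 24 h, then incubated 24 h at 37 °C with graded compound concentrations without irradiation. Viability was read by MTT (0.5%, 4 h, DMSO, 550 nm) as percent of untreated controls; quadruplicate wells, mean ± SD.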
# [14] = Stability in human MCF7 cells assessed as nitric oxide release under light irradiation at 50 uM preincubated for 24 hrs followed by light irradiation for 15 mins by DCF-DA dye-based fluorescence microscopic method; assay type: ADME, cell-based; settings: mcf7, 0.25 h
# Summary of the method: (§4)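 Cells plated on glass coverslips at 50,000, attached overnight, serum-starved 24 h, then treated with compound for 24 h. Loaded with 10 µM DCF-DA for 1 h, washed in PBS, irradiated in phenol red-free medium (Xe lamp, 390 nm cutoff, 15 min). Fixed in 4% PFA and imaged by fluorescence microscopy at 10x and 40x, dark versus light.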
# [15] = Stability in human MCF7 cells assessed as nitric oxide release under light irradiation at 50 uM preincubated for 24 hrs followed by light irradiation for 15 mins by Griess assay; assay type: ADME, cell-based; settings: mcf7, 0.25 h
# Summary of the method: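 After 50 µM compound treatment and irradiation (or dark control), cells were pelleted and lysed in hypotonic solution. Supernatant mixed 1:1 with Griess reagent, 30 min at 37 °C in the dark, absorbance read at 545 nm. Normalised to protein content; total nitrite quantified against a sodium nitrite standard.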
# A2058 [16] = assay: Phototoxicity in human A2058 cells assessed as decrease in cell viability at 10 to 25 uM preincubated for 24 hrs followed by light irradiation for 15 mins by MTT assay; assay type: functional, cell-based
# Summary of the method: (§5)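 Cells seeded at 10 × 10^3 per well and grown 24 h. Compound from DMSO stock, diluted in medium, incubated 24 h at 37 °C. Medium then swapped for phenol red-free medium and cells irradiated 15 min (150 W Xe lamp, 390 nm cutoff). MTT (0.5%) for 4 h, formazan in DMSO, OD 550 nm; viability as % of untreated controls. Quadruplicate wells, ≥2 repeats.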
# A2058 [17] = assay: Phototoxicity in human A2058 cells assessed as decrease in cell viability at 50 uM preincubated for 24 hrs followed by light irradiation for 15 mins by MTT assay; assay type: functional, cell-based; summary of the method: as §5
# MCF7 [18] = assay: Dark toxicity in human MCF7 cells assessed as decrease in cell viability at 10 to 50 uM after 24 hrs by MTT assay; assay type: cell-based; settings: mcf7, 24 h; summary of the method: as §3
# A2058 [19] = assay: Phototoxicity in human A2058 cells assessed as decrease in cell viability at 10 to 50 uM preincubated for 24 hrs followed by light irradiation for 15 mins by MTT assay; assay type: functional, cell-based; summary of the method: as §2
# A2058 [20] = assay: Dark toxicity in human A2058 cells assessed as decrease in cell viability at 10 to 50 uM after 24 hrs by MTT assay; assay type: cell-based; settings: a2058, 24 h; summary of the method: as §3
# MCF7 [21] = assay: Phototoxicity in human MCF7 cells assessed as decrease in cell viability at 0.01 to 10 uM preincubated for 24 hrs followed by light irradiation for 15 mins by MTT assay; assay type: functional, cell-based; summary of the method: as §2
# MCF7 [22] = assay: Dark toxicity in human MCF7 cells assessed as decrease in cell viability at 0.01 to 10 uM after 24 hrs by MTT assay; assay type: cell-based; settings: mcf7, 24 h; summary of the method: as §3
# A2058 [23] = assay: Phototoxicity in human A2058 cells assessed as decrease in cell viability at 1 to 10 uM preincubated for 24 hrs followed by light irradiation for 15 mins by MTT assay; assay type: functional, cell-based; summary of the method: as §2
# NCTC-2544 [24] = assay: Phototoxicity in human NCTC-2544 cells assessed as decrease in cell viability at 0.01 to 10 uM preincubated for 24 hrs followed by light irradiation for 15 mins by MTT assay; assay type: cell-based; settings: nctc-2544, 0.25 h; summary of the method: as §2
# NCTC-2544 [25] = assay: Dark toxicity in human NCTC-2544 cells assessed as decrease in cell viability at 0.01 to 10 uM after 24 hrs by MTT assay; assay type: cell-based; settings: nctc-2544, 24 h; summary of the method: as §3
# [26] = Stability in human MCF7 cells assessed as nitric oxide release under light irradiation at 10 uM preincubated for 24 hrs followed by light irradiation for 15 mins by DCF-DA dye-based fluorescence microscopic method; assay type: ADME, cell-based; settings: mcf7, 0.25 h; summary of the method: as §4
# [27] = Stability in human A2058 cells assessed as nitric oxide release under light irradiation at 10 uM preincubated for 24 hrs followed by light irradiation for 15 mins by DCF-DA dye-based fluorescence microscopic method; assay type: ADME, cell-based; settings: a2058, 0.25 h; summary of the method: as §4
Structure (SMILES),Ki [1],Ki [2],Ratio Ki [3],solubility [4],Stability [5],EC50 at 24 h ([8]; read-out: EC50),EC50 at 24 h ([8]; read-out: pEC50 (converted)),EC50 at 24 h ([9]; read-out: EC50),EC50 at 24 h ([9]; read-out: pEC50 (converted)),EC50 at 24 h ([10]; read-out: EC50),EC50 at 24 h ([10]; read-out: pEC50 (converted)),other results
O=[N+]([O-])c1ccc(NCCN2CCC(Cc3ccccc3)CC2)cc1C(F)(F)F,0.0407 µM,0.0761 µM,0.53,Soluble,Unstable,–,–,–,–,–,–,–
COc1cc2c(cc1OC)CN(CCCCCNc1ccc([N+](=O)[O-])c(C(F)(F)F)c1)CC2,0.0394 µM,0.0255 µM,1.55,Soluble,–,> 100 µM,> 100 µM,> 100 µM,> 100 µM,> 100 µM,> 100 µM,Stability [6]: Stable; Stability [7]: Unstable; Activity (MCF7 [11]): Active; Activity (NCTC-2544 [12]): Non-Toxic; Activity (NCTC-2544 [13]): Non-Toxic; Stability [14]: Unstable; Stability [15]: Unstable; Activity (A2058 [16]): inactive; Activity (A2058 [17]): Active
O=[N+]([O-])c1ccc(NCCCCN2CCC(Cc3ccccc3)CC2)cc1C(F)(F)F,0.02 µM,0.0084 µM,2.38,Soluble,Unstable,–,–,–,–,–,–,–
COc1cc2c(cc1OC)CN(CCNc1ccc([N+](=O)[O-])c(C(F)(F)F)c1)CC2,3.92 µM,0.0238 µM,164,Soluble,Unstable,> 100 µM,> 100 µM,> 100 µM,> 100 µM,> 100 µM,> 100 µM,Activity (MCF7 [11]): Active; Activity (MCF7 [18]): Non-Toxic; Activity (A2058 [19]): inactive; Activity (A2058 [20]): Non-Toxic; Activity (NCTC-2544 [12]): Non-Toxic; Activity (NCTC-2544 [13]): Non-Toxic; Stability [14]: Unstable; Stability [15]: Unstable
COc1cccc2c1C(=O)c1c(O)c3c(c(O)c1C2=O)C[C@@](O)(C(=O)CO)C[C@@H]3O[C@H]1C[C@H](N)[C@H](O)[C@H](C)O1 [DOXORUBICIN],–,–,–,–,–,15.3 µM,15.5 µM,6.5 µM,6.46 µM,32.5 µM,32.4 µM,–
COc1cc2c(cc1OC)CN(CCCCNc1ccc([N+](=O)[O-])c(C(F)(F)F)c1)CC2,0.0378 µM,0.023 µM,1.64,Soluble,Unstable,–,–,–,–,–,–,–
COc1cc2c(cc1OC)CN(CCCNc1ccc([N+](=O)[O-])c(C(F)(F)F)c1)CC2,0.212 µM,0.0162 µM,13.1,Soluble,Unstable,–,–,–,–,–,–,–
O=[N+]([O-])c1ccc(NCCCCCN2CCC(Cc3ccccc3)CC2)cc1C(F)(F)F,0.0404 µM,0.024 µM,1.68,Soluble,Unstable,14.9 µM,14.8 µM,14.2 µM,14.1 µM,15 µM,15.1 µM,Activity (MCF7 [21]): Active; Activity (MCF7 [22]): Non-Toxic; Activity (A2058 [23]): Active; Activity (NCTC-2544 [24]): Non-Toxic; Activity (NCTC-2544 [25]): Non-Toxic; Stability [26]: Unstable; Stability [27]: Unstable
O=[N+]([O-])c1ccc(NCCCN2CCC(Cc3ccccc3)CC2)cc1C(F)(F)F,0.0416 µM,0.0223 µM,1.87,Soluble,Unstable,–,–,–,–,–,–,–
